ChEMBL document CHEMBL1821604, “Anticancer activity and cDNA microarray studies of a (RS)-1,2,3,5-tetrahydro-4,1-benzoxazepine-3-yl]-6-chloro-9H-purine, and an acyclic (RS)-O,N-acetalic 6-chloro-7H-purine” (Eur J Med Chem, 2011)

Experiments:
[1] = Cytotoxicity against rat IEC-6 cells after 6 days by SRB colorimetric assay; format: cell-based; conditions: IEC-6, 144 h
[2] = test system: HT-29; test: Induction of apoptosis in human HT-29 cells assessed early apoptotic cells at IC50 after 48 hrs using annexin V-FITC staining by flow cytometry; format: functional
Summary of the method: (§1)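 Cells exposed 48 h to the compound at its IC₅₀ concentration, with 0.5% DMSO-only cells as control. Stained with annexin V-FITC plus propidium iodide, then flow cytometry. Gating: annexin+/PI− = early apoptotic; annexin+/PI+ = late apoptotic; PI only = dead/necrotic; double-negative = viable.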

[3] = test system: MCF7; test: Down regulation of GBP1 gene expression in human MCF7 cells at IC50 after 48 hrs by cDNA microarray technique relative to control; format: functional
Summary of the method: (§2)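 Cells (8 × 10⁶) were cultured in DMEM with 10% heat-inactivated FBS at 37 °C under 5% CO₂. They were exposed for 48 h to compound at its IC₅₀, with DMSO-treated parallel cultures as controls (final DMSO ≤0.1% v/v). Total RNA was isolated by trizol/chloroform phase separation, RNeasy column cleanup and on-column DNase, then quantified by OD260/OD280. Expression was profiled by cDNA microarray relative to control.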

[4] = test system: HT-29; test: Induction of apoptosis in human HT-29 cells assessed necrotic cells at IC50 after 48 hrs using annexin V-FITC staining by flow cytometry; format: functional; summary of the method: as §1
[5] = test system: MCF7; test: Induction of apoptosis in human MCF7 cells assessed viable cells at IC50 after 48 hrs using annexin V-FITC staining by flow cytometry; format: functional; summary of the method: as §1
[6] = test system: MCF7; test: Induction of apoptosis in human MCF7 cells assessed late apoptotic cells at IC50 after 48 hrs using annexin V-FITC staining by flow cytometry; format: functional; summary of the method: as §1
[7] = test system: MCF7; test: Induction of apoptosis in human MCF7 cells assessed early apoptotic cells at IC50 after 48 hrs using annexin V-FITC staining by flow cytometry; format: functional; summary of the method: as §1
[8] = Therapeutic index, ratio of IC50 for human MCF10A cells to IC50 for human MCF7 cells; format: cell-based; conditions: MCF10A cells (normal) versus MCF7 cells (cancer), read-out: Ratio IC50
Summary of the method: (§3)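 Each cell line grown in DMEM with 10% FBS, 37 °C, 5% CO₂. Cells seeded and allowed 24 h, then drug added in medium (≤0.1% v/v DMSO). Medium and drug renewed at day 3, cells kept 3 more days. Sulforhodamine-B read at 492 nm. IC₅₀ taken from semilog dose-response curves by linear interpolation, triplicate wells, at least twice. Index = IC₅₀ normal line / IC₅₀ cancer line.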

[9] = test system: HT-29; test: Cell cycle arrest in human HT-29 cells assessed as accumulation at S phase at IC50 after 48 hrs using […] propidium iodide staining based FACS analysis; format: functional
[10] = test system: HT-29; test: Cytotoxicity against human HT-29 cells after 6 days by SRB colorimetric assay; format: functional, cell-based; conditions: HT-29, 144 h
[11] = test system: HT-29; test: Down regulation of IL12RB2 gene expression in human HT-29 cells at IC50 after 48 hrs by cDNA microarray technique relative to control; format: functional; summary of the method: as §2
[12] = test system: MCF7; test: Induction of apoptosis in human MCF7 cells assessed necrotic cells at IC50 after 48 hrs using annexin V-FITC staining by flow cytometry; format: functional; summary of the method: as §1
[13] = test system: HT-29; test: Cell cycle arrest in human HT-29 cells assessed as accumulation at G0/G1 phase at IC50 after 48 hrs using […] propidium iodide staining based FACS analysis; format: functional
[14] = test system: HT-29; test: Upregulation of IMP-1 gene expression in human HT-29 cells at IC50 after 48 hrs by cDNA microarray technique relative to control; format: functional
[15] = test system: MCF-10A; test: Cytotoxicity against human MCF10A cells after 6 days by SRB colorimetric assay; format: cell-based; conditions: 144 h
[16] = test system: MCF7; test: Down regulation of FLJ22955 gene expression in human MCF7 cells at IC50 after 48 hrs by cDNA microarray technique relative to control; format: functional; summary of the method: as §2
[17] = test system: MCF7; test: Down regulation of RAC2 gene expression in human MCF7 cells at IC50 after 48 hrs by cDNA microarray technique relative to control; format: functional
[18] = test system: MCF7; test: Down regulation of PGLYRP4 gene expression in human MCF7 cells at IC50 after 48 hrs by cDNA microarray technique relative to control; format: functional
[19] = test system: HT-29; test: Down regulation of LIN28 gene expression in human HT-29 cells at IC50 after 48 hrs by cDNA microarray technique relative to control; format: functional; summary of the method: as §2
[20] = test system: HT-29; test: Induction of apoptosis in human HT-29 cells assessed viable cells at IC50 after 48 hrs using annexin V-FITC staining by flow cytometry; format: functional; summary of the method: as §1
[21] = test system: MCF7; test: Cell cycle arrest in human MCF7 cells assessed as accumulation at G0/G1 phase at IC50 after 48 hrs using annexin V-FITC and propidium iodide staining based FACS analysis; format: functional
[22] = test system: MCF7; test: Cell cycle arrest in human MCF7 cells assessed as accumulation at S phase at IC50 after 48 hrs using annexin V-FITC and propidium iodide staining based FACS analysis; format: functional
[23] = Therapeutic index, ratio of IC50 for rat IEC-6 cells to IC50 for human HT-29 cells; format: cell-based; conditions: IEC-6 cells (normal) versus HT-29 cells (cancer), read-out: Ratio IC50; summary of the method: as §3
[24] = test system: HT-29; test: Cell cycle arrest in human HT-29 cells assessed as accumulation at G2/M phase at IC50 after 48 hrs using […] propidium iodide staining based FACS analysis; format: functional
[25] = test system: HT-29; test: Induction of apoptosis in human HT-29 cells assessed late apoptotic cells at IC50 after 48 hrs using annexin V-FITC staining by flow cytometry; format: functional; summary of the method: as §1
[26] = test system: MCF7; test: Cell cycle arrest in human MCF7 cells assessed as accumulation at G2/M phase at IC50 after 48 hrs using annexin V-FITC and propidium iodide staining based FACS analysis; format: functional
[27] = test system: HT-29; test: Upregulation of TP53INP1 gene expression in human HT-29 cells at IC50 after 48 hrs by cDNA microarray technique relative to control; format: functional
[28] = test system: HT-29; test: Down regulation of DNAJC7 gene expression in human HT-29 cells at IC50 after 48 hrs by cDNA microarray technique relative to control; format: functional; summary of the method: as §2
[29] = test system: HT-29; test: Down regulation of PCSK9 gene expression in human HT-29 cells at IC50 after 48 hrs by cDNA microarray technique relative to control; format: functional
[30] = test system: MCF7; test: Down regulation of TAS2R40 gene expression in human MCF7 cells at IC50 after 48 hrs by cDNA microarray technique relative to control; format: functional
[31] = test system: HT-29; test: Down regulation of BAZ2A gene expression in human HT-29 cells at IC50 after 48 hrs by cDNA microarray technique relative to control; format: functional
Summary of the method: (§4)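 8 × 10⁶ cells exposed 48 h to compound at its IC50 concentration; total RNA isolated with trizol/chloroform and RNeasy columns including on-column DNase step; RNA quantified by OD 260/280; DMSO-treated cultures as control.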

[32] = test system: HT-29; test: Down regulation of DT1P1A10 gene expression in human HT-29 cells at IC50 after 48 hrs by cDNA microarray technique relative to control; format: functional; summary of the method: as §2
[33] = test system: MCF7; test: Down regulation of RHAG gene expression in human MCF7 cells at IC50 after 48 hrs by cDNA microarray technique relative to control; format: functional
[34] = test system: MCF7; test: Down regulation of BIVM gene expression in human MCF7 cells at IC50 after 48 hrs by cDNA microarray technique relative to control; format: functional; summary of the method: as §4

SMILES	IC50 [1] [µM]	Activity [2] [%]	fold change (FC) [3]	Activity [4] [%]	Activity [5] [%]	Activity [6] [%]	Activity [7] [%]	selectivity ratio [8]	Activity [9] [%]	IC50 [10] [µM]	Activity [12] [%]	Activity [13] [%]	IC50 [15] [µM]	Activity [20] [%]	Activity [21] [%]	Activity [22] [%]	selectivity ratio [23]	Activity [24] [%]	Activity [25] [%]	Activity [26] [%]	other results
COC(CN(c1ccccc1CO)S(=O)(=O)c1ccccc1[N+](=O)[O-])n1cnc2ncnc(Cl)c21 (racemic)	12.1	21.1	-2.01	8.33	20.36	48.49	6.36	1.92	10.5	3.28	24.79	71.58	6.23	54.93	65.09	23.94	3.69	12.7	15.64	10.98	fold change (FC) [11]: -2.3; fold change (FC) [14]: 2.88; fold change (FC) [16]: -2.65; fold change (FC) [17]: -2.29; fold change (FC) [18]: -2.45; fold change (FC) [19]: -2.02
O=C(OCC1c2ccccc2-c2ccccc21)N1CC(n2cnc3c(Cl)ncnc32)OCc2ccccc21 (racemic)	10.1	18.07	-2.02	8.61	5.07	72.81	7.27	3.19	14.7	3.38	14.85	74.68	2.14	59.69	64.39	22.43	2.99	14.9	13.63	13.18	fold change (FC) [27]: 2.58; fold change (FC) [28]: -2.2; fold change (FC) [29]: -2.32; fold change (FC) [30]: -2.85; fold change (FC) [31]: -2.65; fold change (FC) [32]: -2.28; fold change (FC) [33]: -6.26; fold change (FC) [34]: -2.05
